The entries come from a sample that favours hits as a whole.
INS promoter act – TRM-6 insulin promoter activation | TRM-6 cells (human fetal islet line), insulin promoter eGFP reporter, imaging; plate-scaled: unstimulated 0, stimulated control 100 | activation, % at 2 µM | 130,000 compounds, 0.81% hits | AID 1296;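 active = activation at 2 µM above a set limit, confirmed on inspection of the cell images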;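 note: share of cells whose green reporter signal exceeds an intensity cutoff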
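test system = TRM-6 insulin promoter–eGFP reporter cells | benchmarks = stimulated versus unstimulated wells as plate controls | read-out basis = percent cells above green-intensity threshold, converted to percent activation versus plate controls | detection = fixed-cell fluorescence microscopy, eGFP plus Hoechst | incubation = tamoxifen pre-incubation 15 h overnight, then compound exposure 48 h at 37 °C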
Each line names hits and unclear results; the compound was inactive in the other large screens; [ ] = remark or other dose.

Cn1cnnc1SCC(=O)Nc1ccc2nc(SCc3ccccc3F)sc2c1	none
O=C(N/N=C/c1cc([N+](=O)[O-])c(N2CCOCC2)cc1N1CCOCC1)c1cccnc1	none
COc1ccc(N2CCN(c3ccc(N4C(=O)CC(C)C4=O)cc3[N+](=O)[O-])CC2)cc1 (centres undefined)	none
COCC(=O)N(c1ccc(C(C)C)cc1)C1C=CS(=O)(=O)C1 (centres undefined)	INS promoter act 422.2
Cc1ccccc1NC(=O)CCC(=O)OCC(=O)c1ccc(-c2ccccc2)cc1	none
COC(=O)c1sccc1NC(=O)Cc1ccc(Br)cc1	none
O=C(NCC1COc2ccccc2O1)c1cc2ccccc2o1 (centres undefined)	none
Cn1cc(Cl)c(C(=O)OCC(=O)Nc2nc(-c3ccc(Br)cc3)cs2)n1	none
O=C(CSc1ncn[nH]1)NC1CCCc2ccccc21 (centres undefined)	none
CC1=C(C)CC2(SC1)C(=O)N(c1ccccc1)N=C2N (centres undefined)	none
O=C(Cc1ccccc1)NCC1CCCO1 (centres undefined)	none
O=C(CSc1ncn[nH]1)NCCC(c1ccccc1)c1ccccc1	INS promoter act 85
CSc1nc(C)cc(/C=C\c2ccccc2)c1C#N	none
Cc1[nH]c2ccc(F)cc2c1CCN(Cc1ccco1)C(=S)NC(C)(C)C	INS promoter act 347
CCn1c(SCC(=O)Nc2cc(C)on2)nnc1-c1cccs1	none
O=C(NCCSc1ccccn1)c1ccc(Cl)cc1Cl	none
CCN1c2ccccc2NC2C1C(C(C)=O)C(=O)N2c1ccc(Cl)cc1 (centres undefined)	INS promoter act 133.3
CCCCC(C(=O)NC1CCCC1)N(Cc1ccco1)C(=O)Cn1nnc(-c2ccc(F)cc2)n1 (centres undefined)	none
CCOC(=O)c1c(NC(=O)C2CCN(S(=O)(=O)c3cccs3)CC2)sc(C)c1C	INS promoter act 454.3
Cc1ccc(S(=O)(=O)/C(C#N)=C/c2c(N3CCC(C(N)=O)CC3)nc3ccccn3c2=O)cc1	none
CN1CCN(S(=O)C23CC4CC(CC(C4)C2)C3)CC1 (centres undefined)	INS promoter act 488
O=C(Nc1cc(C(F)(F)F)ccc1-n1cncn1)c1ccc(-c2ccccc2)cc1	INS promoter act 78
Cc1cc(Br)c(NC(=O)CCl)c(Br)c1	none
COc1ccc(C2=NO[C@@H]3[C@@H]4C[C@@H]([C@H]5C(=O)N(C)C(=O)[C@@H]45)[C@H]23)cc1	none
COc1ccc(S(=O)(=O)N(C)CC(=O)N2CCOCC2)cc1Cl	INS promoter act 462.5
Cc1ccc(NS(=O)(=O)c2ccc(CCC(=O)N3CCOCC3)cc2)cc1	none
CC(OC(=O)c1cc2sccc2n1C)C(=O)NCc1ccc(F)cc1 (centres undefined)	none
CC1SC(c2cccc(Cl)c2)NC1=O (centres undefined)	none
CCOC(=O)c1c(NC(=O)CN2CCOCC2)sc2c1CCCC2=O	none
Cc1onc(-c2ccccc2)c1C(=O)N1CCN(C(=O)c2ccco2)CC1	none
N#C/C(=C/c1cccs1)c1nc2ccccc2[nH]1	none
COc1ccc2c(-c3ccccc3)cc(SCC(=O)NC(N)=O)nc2c1	none
Nc1nncn1C(=O)CCCN1C(=O)c2ccccc2C1=O	none
Cc1noc(NS(=O)(=O)c2ccc(NC(=O)CCN3C(=O)c4ccccc4C3=O)cc2)c1C	none
CC(C)(C)C1CCC(OC(=O)C[N+]2(C)CCCCC2)CC1 (centres undefined)	INS promoter act 200
CCCNC(=O)c1ccc(CN2CCOCC2)cc1	INS promoter act 294.7
Cc1c(N2C(=O)C(=O)/C(=C(/O)c3ccc(Cl)cc3)C2c2ccccc2)c(=O)n(-c2ccccc2)n1C (centres undefined)	none
CC(=O)Oc1ccc2c(c1)cc(C)n2C	none
COc1ccc(N(CC(=O)O)S(C)(=O)=O)cc1OC	none
CCOC(=O)Cn1nc(-c2ccccc2)c2cnc3ccc(CC)cc3c21	none
Cc1ccc2[nH]c(SCC(=O)N3CCOCC3)nc2c1C	none
Cc1ccc(-c2cc(C(=O)N/N=C/c3c(C)nn(C)c3C)c3ccccc3n2)cc1C	none
CCOC(=O)COn1c(SCC(=O)OCC)nc2ccccc2c1=O	none
COc1cc(C(=O)Nc2ccc3c(c2)OCCO3)ccc1OC(F)F	none
Cc1ccc(-c2nnc(SCc3ccc(C#N)cc3)n2Cc2ccco2)cc1	none
CCN1C(=O)/C(=C\N2CCN(C)CC2)SC1=S	none
CCCCCCNC(=O)CC(NS(=O)(=O)c1ccc(OC)cc1)C(C)C (centres undefined)	none
Cc1cc(C)c(NC(=O)Nc2ccccc2)c(Cl)c1	none
CCCC(C(=O)NCc1ccco1)N(C(=O)CNS(=O)(=O)c1ccccc1)c1ccc(OC)cc1 (centres undefined)	none
Oc1ccc(N2CCN(C(c3ccccn3)c3nnnn3C3CCCC3)CC2)cc1 (centres undefined)	none
CCN(C(=O)c1ccco1)c1nnc(-c2ccc(OC)cc2)s1	none
Cc1cc(C)nc(SCC(=O)n2c3c(c4ccccc42)CCCC3)n1	none
CCOc1ccc(C2=C(C=Nc3c(C)n(C)n(-c4ccccc4)c3=O)C(c3ccc(F)cc3)c3ccccc3O2)cc1 (centres undefined)	none
CCC(=O)N1CCc2cc(S(=O)(=O)NC(Cc3ccccc3)C(=O)NC3CCCCC3)ccc21 (centres undefined)	INS promoter act 317
